From ChEMBL document CHEMBL1126899, “Nonpeptide angiotensin II antagonists derived from 1H-pyrazole-5-carboxylates and 4-aryl-1H-imidazole-5-carboxylates” (J Med Chem, 1993)

Assays:
[1] = target: T1, Type-1 angiotensin II receptor (Oryctolagus cuniculus, UniProt P34976); test: Evaluation of Angiotensin II antagonistic activity by displacement of [125I]-Sar Ile-AII at the rabbit aorta Angiotensin II receptor, type 1; type: tissue-based
T1 sequence (P34976 whole entry): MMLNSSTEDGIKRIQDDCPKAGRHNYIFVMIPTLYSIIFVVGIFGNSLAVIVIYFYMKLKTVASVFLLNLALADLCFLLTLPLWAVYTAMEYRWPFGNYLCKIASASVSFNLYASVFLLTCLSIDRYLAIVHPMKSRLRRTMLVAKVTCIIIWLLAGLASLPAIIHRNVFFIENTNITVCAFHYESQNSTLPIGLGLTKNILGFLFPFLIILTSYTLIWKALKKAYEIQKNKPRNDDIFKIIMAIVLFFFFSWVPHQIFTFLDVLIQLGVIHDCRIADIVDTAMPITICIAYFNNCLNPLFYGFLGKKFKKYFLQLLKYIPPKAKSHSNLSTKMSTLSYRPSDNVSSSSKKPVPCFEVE
Method in brief: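 Rabbit aorta membranes, run without BSA. Competition against [¹²⁵I]Sar¹Ile⁸-AII, in duplicate tubes. Some values are means of two or more separate assays. Standard error is estimated at <30% of the mean.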

Rattus norvegicus [2] = test: Time to produce onset of action for inhibition of Angiotensin II pressor response in conscious, normotensive rats at 1 mg/kg iv; type: functional
Method in brief: (§1)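 Conscious male Sprague-Dawley rats (300–400 g), instrumented for iv dosing and arterial pressure. A single iv or po bolus of compound (PEG 400 for some oral doses), then repeated AII challenges at 0.1 μg/kg iv. […] Averaged from at least two rats unless noted.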

Rattus norvegicus [3] = test: Peak percent inhibition of Angiotensin II pressor response in conscious, normotensive rats at 1 mg/kg iv; type: functional
Method in brief: (§2)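 Male Sprague-Dawley rats (300–400 g), conscious, catheterized for iv dosing and for arterial pressure and heart rate. Compound given iv or po; PEG 400 vehicle in some oral cases. AII 0.1 μg/kg iv boluses at set intervals afterward. % inhibition of the MAP rise was calculated at each time point, and the peak was taken. Averaged from at least two rats unless noted.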

Rattus norvegicus [4] = test: Peak percent inhibition of Angiotensin II pressor response in conscious, normotensive rats at 0.3 mg/kg po; type: functional; method in brief: as §2
Rattus norvegicus [5] = test: Time to produce onset of action for inhibition of Angiotensin II pressor response in conscious, normotensive rats at 1 mg/kg po; type: functional; method in brief: as §1
Rattus norvegicus [6] = test: Peak percent inhibition of Angiotensin II pressor response in conscious, normotensive rats at 0.1 mg/kg iv; type: functional; method in brief: as §2
Rattus norvegicus [7] = test: Time to produce onset of action for inhibition of Angiotensin II pressor response in conscious, normotensive rats at 0.3 mg/kg po; type: functional; method in brief: as §1
Rattus norvegicus [8] = test: Peak percent inhibition of Angiotensin II pressor response in conscious, normotensive rats at 1 mg/kg po; type: functional; method in brief: as §2
Rattus norvegicus [9] = test: Time to produce onset of action for inhibition of Angiotensin II pressor response in conscious, normotensive rats at 0.1 mg/kg iv; type: functional; method in brief: as §1
Rattus norvegicus [10] = test: Peak percent inhibition of Angiotensin II pressor response in conscious, normotensive rats at 1 mg/kg iv (no. of animals treated); type: functional; method in brief: as §2
Rattus norvegicus [11] = test: Time to produce onset of action for inhibition of pressor response in conscious, normotensive rats at 1 mg/kg iv (no. of animals treated); type: functional; method in brief: as §1
Rattus norvegicus [12] = test: Peak percent inhibition of Angiotensin II pressor response in conscious, normotensive rats at 0.1 mg/kg iv (no. of animals treated); type: functional; method in brief: as §2
Rattus norvegicus [13] = test: Time to produce onset of action for inhibition of pressor response in conscious, normotensive rats at 0.1 mg/kg iv (no. of animals treated); type: functional; method in brief: as §1
Rattus norvegicus [14] = test: Time to produce onset of action for inhibition of pressor response in conscious, normotensive rats at 0.3 mg/kg po (no. of animals treated); type: functional; method in brief: as §1
Rattus norvegicus [15] = test: Peak percent inhibition of Angiotensin II pressor response in conscious, normotensive rats at 0.3 mg/kg po(no. of animals treated); type: functional; method in brief: as §2

| IC50 [1] | Structure (SMILES) | also measured |
| --- | --- | --- |
| 18 nM | CCCCc1nn(-c2ccccn2)c(C(=O)OCC)c1Cc1ccc(-c2ccccc2-c2nnn[nH]2)cc1 |  |
| 0.69 nM | CCCc1nn(-c2c(Cl)cccc2Cl)c(C(=O)O)c1Cc1ccc(-c2ccccc2-c2nn[nH]n2)cc1 | inhibition in vivo at 0.3 mg/kg (Rattus norvegicus [4]): 56%; Duration (Rattus norvegicus [5]): >23 h; inhibition in vivo at 0.1 mg/kg (Rattus norvegicus [6]): 60%; Duration (Rattus norvegicus [7]): >3 h; inhibition in vivo at 1 mg/kg (Rattus norvegicus [8]): 87%; Duration (Rattus norvegicus [2]): >6 h; inhibition in vivo at 1 mg/kg (Rattus norvegicus [3]): 100%; Duration (Rattus norvegicus [9]): 5.4 h |
| 0.8 nM | CCCCc1nn(-c2ccc(OC)cc2)c(C(=O)O)c1Cc1ccc(-c2ccccc2-c2nn[nH]n2)cc1 |  |
| 8 nM | CCCCc1nn(-c2c(Cl)cccc2Cl)c(C(=O)OCC)c1Cc1ccc(-c2ccccc2-c2nnn[nH]2)cc1 |  |
| 2.3 nM | CCCCc1nn(-c2cccc(Cl)c2)c(C(=O)O)c1Cc1ccc(-c2ccccc2-c2nn[nH]n2)cc1 |  |
| 1.3 nM | CCCCc1nn(-c2ccc(Cl)cc2)c(C(=O)O)c1Cc1ccc(-c2ccccc2-c2nn[nH]n2)cc1 |  |
| 0.6 nM | CCCCc1nn(-c2ccc(Cl)cc2Cl)c(C(=O)O)c1Cc1ccc(-c2ccccc2-c2nn[nH]n2)cc1 |  |
| 0.64 nM | CCCCc1nn(-c2ccccc2-c2ccccc2)c(C(=O)O)c1Cc1ccc(-c2ccccc2-c2nnn[nH]2)cc1 |  |
| 1.7 nM | CCCCc1nn(-c2ccccn2)c(C(=O)O)c1Cc1ccc(-c2ccccc2-c2nn[nH]n2)cc1 |  |
| 56 nM | CCCc1nn(-c2ccccc2C(F)(F)F)c(C(=O)OCC)c1Cc1ccc(-c2ccccc2-c2nnn[nH]2)cc1 |  |
| 0.77 nM | CCCCc1nn(-c2cccc(Cl)c2Cl)c(C(=O)O)c1Cc1ccc(-c2ccccc2-c2nnn[nH]2)cc1 |  |
| 105 nM | CCCCc1nn(-c2cc(Cl)ccc2Cl)c(C(=O)OCC)c1Cc1ccc(-c2ccccc2-c2nn[nH]n2)cc1 |  |
| 1.7 nM | CCCCc1nn(-c2ccccc2[N+](=O)[O-])c(C(=O)O)c1Cc1ccc(-c2ccccc2-c2nnn[nH]2)cc1 |  |
| > 100 nM | CCCCc1nn(Cc2ccccc2)c(C(=O)OCC)c1Cc1ccc(-c2ccccc2-c2nnn[nH]2)cc1 |  |
| 0.46 nM | CCCCc1nn(-c2ccccc2C)c(C(=O)O)c1Cc1ccc(-c2ccccc2-c2nn[nH]n2)cc1 |  |

Second part, the compound before the results:

| Structure (SMILES) | IC50 [1] | also measured |
| --- | --- | --- |
| CCCCc1nn(-c2ccccc2-c2ccccc2)c(C(=O)OCC)c1Cc1ccc(-c2ccccc2-c2nn[nH]n2)cc1 | 23 nM |  |
| CCCCc1nn(CC)c(C(=O)O)c1Cc1ccc(-c2ccccc2-c2nn[nH]n2)cc1 | 2.7 nM |  |
| CCCCc1n[nH]c(C(=O)OCC)c1Cc1ccc(-c2ccccc2-c2nn[nH]n2)cc1 | 130 nM | Duration (Rattus norvegicus [2]): >5 h; inhibition in vivo at 1 mg/kg (Rattus norvegicus [3]): 80% |
| CCCc1nn(-c2c(Cl)cccc2Cl)c(C(=O)OCC)c1Cc1ccc(-c2ccccc2-c2nn[nH]n2)cc1 | 20 nM |  |
| CCCCc1nn(CC(F)(F)F)c(C(=O)O)c1Cc1ccc(-c2ccccc2-c2nn[nH]n2)cc1 | 0.52 nM |  |
| CCCCc1nn(-c2cccc(Cl)c2)c(C(=O)OCC)c1Cc1ccc(-c2ccccc2-c2nn[nH]n2)cc1 | 55 nM |  |
| CCCCc1n[nH]c(C(=O)O)c1Cc1ccc(-c2ccccc2-c2nn[nH]n2)cc1 | 2 nM | inhibition in vivo at 1 mg/kg (Rattus norvegicus [10]): 94%; Duration (Rattus norvegicus [11]): >6 h |
| CCCCc1nn(-c2c(Cl)cc(Cl)cc2Cl)c(C(=O)OCC)c1Cc1ccc(-c2ccccc2-c2nn[nH]n2)cc1 | 37 nM |  |
| CCCCc1nc(-c2ccccc2Cl)c(C(=O)O)n1Cc1ccc(-c2ccccc2-c2nn[nH]n2)cc1 | 0.55 nM | inhibition in vivo at 0.1 mg/kg (Rattus norvegicus [12]): 88%; Duration (Rattus norvegicus [13]): >6 h; Duration (Rattus norvegicus [14]): 0.4 h; inhibition in vivo at 0.3 mg/kg (Rattus norvegicus [15]): 50% |
| CCCCc1nn(-c2ccccc2C)c(C(=O)OCC)c1Cc1ccc(-c2ccccc2-c2nn[nH]n2)cc1 | 13 nM |  |
